Converted amounts (≈) assume the structure as drawn. The source made the active and inactive calls. Starred links: 1 amine or outer side, 2 acyl side, 3 side chain; linkers in the order of their positions; H or OH if unused. Positions of bridges follow the written chain, without caps; N, C: chain ends. Non-standard residues stand in square brackets, D forms with d. Residues, ends and D or L forms follow the SMILES beside them. Chains are numbered I, II in the order given. Actinocin(1to9) = Cc1c2oc3c(C)ccc(C(=O)[*:2])c3nc-2c(C(=O)[*:1])c(N)c1=O; NMeV = CN[C@H](C(=O)O)C(C)C; Sar = CNCC(=O)O

For one data set, the system named is Salmonella enterica. Nature of the data set: Antibacterial activity against Salmonella enterica ATCC 10708 after 16 to 48 hrs. Type of data set: functional. Put shortly:
(§1)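 MIC determined against each bacterial strain after 16–48 h incubation, in triplicate. DMSO vehicle was the negative control, and kanamycin and ampicillin were the positive controls.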

A further data set has as its system Staphylococcus aureus. Nature of the data set: Antibacterial activity against Staphylococcus aureus ATCC 6538 after 16 to 48 hrs. Type of data set: functional. In outline:
as §1

Another data set concerns Micrococcus luteus. Nature of the data set: Antibacterial activity against Micrococcus luteus ATCC 15307 after 16 to 48 hrs. Type of data set: functional. Put shortly: as §1
Another data set has as its system Escherichia coli. Nature of the data set: Antibacterial activity against Escherichia coli ATCC 12435 after 16 to 48 hrs. In kind it is functional. Put shortly:
as §1

The subject of a further data set is Bacillus subtilis. Nature of the data set: Antibacterial activity against Bacillus subtilis ATCC 6633 after 16 to 48 hrs. Type of data set: functional. In outline:
as §1

The next data set relates to Mycolicibacterium aurum. Nature of the data set: Antibacterial activity against Mycobacterium aurum ATCC 23366 after 16 to 48 hrs. Type of data set: functional. Put shortly:
as §1

For data set [1], the system named is A549. Kind of data set: Antiproliferative activity against human A549 cells assessed as reduction in cell viability after 72 hrs by alamar blue assay. In kind it is functional, cell-based. The following applies: A549, 72 h. In outline:
(§2)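 Cancer cell viability measured after 72 h exposure, in triplicate, and EC50/IC50 derived. DMSO served as the negative control. Positive controls were actinomycin D at 20 μM and H2O2 at 2 mM, each taken as 0% viable cells.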
In general terms: Alamar Blue is a resazurin reagent that responds to reducing activity.

The subject of a further data set is Saccharomyces cerevisiae. Nature of the data set: Antifungal activity against Saccharomyces cerevisiae ATCC 204508 after 16 to 48 hrs. Type of data set: functional. In outline:
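MIC determined against the S. cerevisiae strain after 16–48 h incubation, in triplicate. DMSO vehicle was the negative control and amphotericin B the positive control.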

For data set [2], the system named is PC-3. Kind of data set: Antiproliferative activity against human PC3 cells assessed as reduction in cell viability after 72 hrs by alamar blue assay. In kind it is functional, cell-based. The following applies: PC-3, 72 h. In outline:
as §2

A further data set deals with Ambystoma mexicanum. Nature of the data set: Toxicity in axolotl embryo at 1 uM after 7 days by tail regeneration assay. In kind it is organism-based. The conditions noted are these: in vivo, 168 h. In outline: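 Axolotl embryos (Ambystoma Genetic Stock Center) had the tail amputated and were exposed to 1 μM compound. Regeneration, judged by a rounded tail tip, was scored at 7 days post-amputation. DMSO vehicle was the negative control and geldanamycin the positive control.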

For data set [3], the system named is PC-3. Nature of the data set: Antiproliferative activity against human PC3 cells assessed as cell viability at 20 uM after 72 hrs by alamar blue assay relative to control. Type of data set: functional. The following applies: PC-3, 72 h, read-out: Activity.
In data set [4] the test system is A549. Kind of data set: Antiproliferative activity against human A549 cells assessed as cell viability at 20 uM after 72 hrs by alamar blue assay relative to control. Type of data set: functional. The conditions noted are these: A549, 72 h, read-out: Activity.
Data set [5] concerns the target Eukaryotic translation initiation factor 4E-binding protein 1 (Homo sapiens) (UniProt Q13541). Kind of data set: Inhibition of 4E-BP1 phosphorylation in human HCT116 cells at 1 uM after 6 hrs by Western blot analysis. In kind it is cell-based. Put shortly: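 HCT116 cells treated for 6 h with compound at 1 or 2 μM, or with DMSO as negative control. Lysates analysed by Western blot for phosphorylated 4E-BP1 alongside related proteins.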
Background: In western blotting, separated proteins are transferred to a membrane and probed.

Sequence of Eukaryotic translation initiation factor 4E-binding protein 1 (Homo sapiens) (Q13541 whole entry): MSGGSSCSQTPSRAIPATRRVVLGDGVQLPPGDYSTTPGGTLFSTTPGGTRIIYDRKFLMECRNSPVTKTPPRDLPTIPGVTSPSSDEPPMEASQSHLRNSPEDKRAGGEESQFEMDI

What is called MIC is the smallest concentration in the dilution series that meets the test's criterion for growth inhibition. Take `NC[C@H]1O[C@H](O[C@H]2[C@H](O)[C@@H](O[C@H]3O[C@H](CO)[C@@H](O)[C@H](N)[C@H]3O)[C@H](N)C[C@@H]2N)[C@H](O)[C@@H](O)[C@@H]1O` [KANAMYCIN]: the MIC in the data set with Salmonella enterica was 14 µM (≈ 6.78 µg/mL); in the data set with Staphylococcus aureus it was 7.5 µM (≈ 3.63 µg/mL); against Micrococcus luteus, 15 µM (≈ 7.27 µg/mL); against Escherichia coli, 7.5 µM (≈ 3.63 µg/mL); in the data set on Bacillus subtilis it was 2 µM (≈ 0.969 µg/mL).

In general, EC50 refers to the concentration at which the effect is half-maximal. As to `Cc1cc(=O)[nH]c2c(O)c3c(cc12)c(CO)cc(=O)n3C`, the MIC in the data set on Salmonella enterica, in the data set on Staphylococcus aureus, in the data set with Mycolicibacterium aurum, in the data set with Micrococcus luteus, with Escherichia coli and in the data set on Saccharomyces cerevisiae was more than 24 µM each time. The compound further showed an MIC against Bacillus subtilis of more than 24 µM. Moreover, the EC50 in the data set on A549 [1] and with PC-3 [2] was more than 100 µM in each case.

`CC1(C)S[C@@H]2[C@H](NC(=O)[C@H](N)c3ccccc3)C(=O)N2[C@H]1C(=O)O` [AMPICILLIN]: the MIC with Salmonella enterica was found to be 25 µM (≈ 8.74 µg/mL); in the data set with Staphylococcus aureus, 12 µM (≈ 4.19 µg/mL); against Micrococcus luteus, 25 µM (≈ 8.74 µg/mL); with Escherichia coli, 25 µM (≈ 8.74 µg/mL).

For `COC(=O)c1cc2cc(CCc3cc4c(o3)C(=O)c3c(O)c(OC)cc(OC)c3C4=O)c(O)c(O)c2c(=O)o1`, the MIC in the data set with Salmonella enterica is more than 24 µM; with Staphylococcus aureus, 3 µM (≈ 1.61 µg/mL); in the data set on Mycolicibacterium aurum, more than 24 µM; against Micrococcus luteus it was 1.5 µM (≈ 0.805 µg/mL); against Escherichia coli it was more than 24 µM; with Saccharomyces cerevisiae it was more than 24 µM. For the same compound, the MIC in the data set on Bacillus subtilis worked out at 0.4 µM (≈ 0.215 µg/mL). Moreover, the concentration for a half-maximal effect (EC50) in the data set with A549 [1] and in the data set with PC-3 [2] was more than 100 µM in each case.

`C[C@@H]1[C@H](O)[C@@H](C)/C=C/C=C/C=C/C=C/C=C/C=C/C=C/[C@H](O[C@@H]2O[C@H](C)[C@@H](O)[C@H](N)[C@@H]2O)C[C@@H]2O[C@](O)(C[C@@H](O)C[C@@H](O)[C@H](O)CC[C@@H](O)C[C@@H](O)CC(=O)O[C@H]1C)C[C@H](O)[C@H]2C(=O)O` [AMPHOTERICIN B] gave an MIC with Saccharomyces cerevisiae of 2 µM (≈ 1.85 µg/mL).

`Cc1cc(=O)n(C)c2c(O)c3c(cc12)c(C)cc(=O)n3C`: the MIC was more than 24 µM in the data set on Salmonella enterica; 12 µM (≈ 3.41 µg/mL) against Staphylococcus aureus; more than 24 µM with Mycolicibacterium aurum; 12 µM (≈ 3.41 µg/mL) in the data set with Micrococcus luteus; more than 24 µM against Escherichia coli; more than 24 µM against Saccharomyces cerevisiae. The compound further returned an MIC in the data set with Bacillus subtilis of 6 µM (≈ 1.71 µg/mL). Moreover, the EC50 was found to be 15.2 µM in the data set on A549 [1] and 1.14 µM in the data set with PC-3 [2].

Regarding `C/C=C/C=C/[C@H]1C[C@H](O)CCN1`, the MIC against Salmonella enterica, in the data set on Staphylococcus aureus, with Mycolicibacterium aurum, in the data set on Micrococcus luteus, in the data set with Escherichia coli and in the data set on Saccharomyces cerevisiae was more than 24 µM throughout. In the data set with Bacillus subtilis, the MIC was more than 24 µM. The concentration for a half-maximal effect (EC50) in the data set with A549 [1] and in the data set with PC-3 [2] was more than 100 µM each time.

`COC(=O)c1cc2cc3c(c(O)c2c(=O)o1)O[C@]1(CC3)Cc2c(O)c3c(c(O)c2O1)C(=O)C(OC)=CC3=O`: the minimum inhibitory concentration (MIC) is more than 24 µM in the data set on Salmonella enterica; 0.075 µM (≈ 0.0392 µg/mL) with Staphylococcus aureus; 12 µM (≈ 6.27 µg/mL) against Mycolicibacterium aurum; 0.15 µM (≈ 0.0784 µg/mL) with Micrococcus luteus; more than 24 µM in the data set with Escherichia coli; 3 µM (≈ 1.57 µg/mL) with Saccharomyces cerevisiae. The same compound registered an MIC in the data set on Bacillus subtilis of 0.02 µM (≈ 0.0104 µg/mL). For the same compound, in the data set with Ambystoma mexicanum, the Activity result is given as “Non-Toxic”. Further, the EC50 with A549 [1] and with PC-3 [2] was more than 100 µM throughout.

Take `Cc1cc(=O)n2c3c(c4c(cc13)c(C(=O)O)cc(=O)n4C)OC2`: the MIC against Salmonella enterica, against Staphylococcus aureus, against Mycolicibacterium aurum, against Micrococcus luteus, in the data set with Escherichia coli and against Saccharomyces cerevisiae was more than 24 µM throughout. The compound further gave an MIC with Bacillus subtilis of more than 24 µM. The concentration giving a half-maximal response (EC50) with A549 [1] and in the data set with PC-3 [2] was more than 100 µM throughout.

In the data set with Mycolicibacterium aurum, `CO[C@H]1/C=C/O[C@@]2(C)Oc3c(C)c(O)c4c(O)c(c(/C=N/N5CCN(C)CC5)c(O)c4c3C2=O)NC(=O)/C(C)=C\C=C\[C@H](C)[C@H](O)[C@@H](C)[C@@H](O)[C@@H](C)[C@H](OC(C)=O)[C@@H]1C` [RIFAMPIN] displayed an MIC of 2 µM (≈ 1.65 µg/mL).

Turning to `Cc1cc(=O)n2c3c(c4c(cc13)c(CO)cc(=O)n4C)OC2`, the MIC against Salmonella enterica was more than 24 µM; in the data set on Staphylococcus aureus it was more than 24 µM; in the data set with Mycolicibacterium aurum, more than 24 µM; in the data set on Micrococcus luteus, 12 µM (≈ 3.58 µg/mL); in the data set on Escherichia coli, more than 24 µM; in the data set on Saccharomyces cerevisiae it was more than 24 µM. In the data set on Bacillus subtilis, this compound came in with an MIC of 12 µM (≈ 3.58 µg/mL). Besides, the EC50 in the data set with A549 [1] and in the data set with PC-3 [2] was more than 100 µM throughout.

Take `COC(=O)c1cc2cc3c(c(O)c2c(=O)o1)O[C@]1(CC3)CC2=C(O1)C(=O)c1c(O)c(OC)cc(OC)c1C2=O`: the MIC is more than 24 µM in the data set with Salmonella enterica; 12 µM (≈ 6.44 µg/mL) in the data set on Staphylococcus aureus; more than 24 µM in the data set with Mycolicibacterium aurum; 6 µM (≈ 3.22 µg/mL) in the data set with Micrococcus luteus; more than 24 µM against Escherichia coli; 12 µM (≈ 6.44 µg/mL) against Saccharomyces cerevisiae. In the data set with Bacillus subtilis, this compound displayed a minimal inhibitory concentration (MIC) of 12 µM (≈ 6.44 µg/mL). The EC50 in the data set on A549 [1] and with PC-3 [2] was more than 100 µM each time.

In the case of `Cc1c2oc3c(C)ccc(C(=O)N[C@@H]4C(=O)N[C@H](C(C)C)C(=O)N5CCC[C@H]5C(=O)N(C)CC(=O)N(C)[C@@H](C(C)C)C(=O)O[C@@H]4C)c3nc-2c(C(=O)N[C@@H]2C(=O)N[C@H](C(C)C)C(=O)N3CCC[C@H]3C(=O)N(C)CC(=O)N(C)[C@@H](C(C)C)C(=O)O[C@@H]2C)c(N)c1=O` [DACTINOMYCIN] (I: T[dV]P[Sar][NMeV] / II: T[dV]P[Sar][NMeV]; ester I:1-I:C, II:1-II:C; linker I:N-II:N via Actinocin(1to9)), the viability at 20 µM with PC-3 [3] and in the data set on A549 [4] was 0% each time.

`Cc1cc(=O)[nH]c2c1C(=O)c1c(C)cc(=O)n(C)c1C2=O`: the minimal inhibitory concentration (MIC) in the data set on Salmonella enterica was more than 24 µM; in the data set on Staphylococcus aureus, 12 µM (≈ 3.41 µg/mL); in the data set on Mycolicibacterium aurum, more than 24 µM; against Micrococcus luteus, 12 µM (≈ 3.41 µg/mL); with Escherichia coli, more than 24 µM; against Saccharomyces cerevisiae it was more than 24 µM. The same compound showed an MIC in the data set with Bacillus subtilis of 12 µM (≈ 3.41 µg/mL). The EC50 with A549 [1] stood at 0.25 µM; with PC-3 [2], 0.15 µM. For the same compound, in data set [5], the inhibition entry is “Active”.

Source of the values: ChEMBL document CHEMBL4414678, “Structure Determination, Functional Characterization, and Biosynthetic Implications of Nybomycin Metabolites from a Mining Reclamation Site-Associated Streptomyces” (J Nat Prod, 2019).
